The source made the active and inactive calls. The calls are words filed in the database; no cut-off is given here.
Legend:
A549 [1] = assay: Induction of apoptosis in human A549 cells assessed as early apoptotic cells at 2.5 uM after 48 hrs by Annexin-V/propidium iodide staining based flow cytometry (reference value: 5.27%); assay type: functional
A549 [2] = assay: Induction of apoptosis in human A549 cells assessed as necrotic cells at 10 uM after 48 hrs by Annexin-V/propidium iodide staining based flow cytometry (reference value: 0.63%); assay type: functional
DU-145 = assay: Cytotoxicity against human DU145 cells assessed as cell growth inhibition after 48 hrs by MTT assay; assay type: functional, cell-based; conditions: DU-145, 48 h
Outline: (§1)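 MTT assay. Cells were seeded at 1×10^4 per well in their medium with 10% FBS and allowed 24 h at 37 °C. Compound diluted in medium was added alongside a vehicle control and left for 48 h. MTT (0.5 mg/mL) was then added for 4 h, formazan dissolved in DMSO, and absorbance read at 570 nm. IC50 is the concentration inhibiting 50% of cells.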

A549 [3] = assay: Induction of apoptosis in human A549 cells assessed as horse-shoe shaped nuclei at 1.25 to 10 uM after 48 hrs by DAPI staining-based fluorescence microscopy; assay type: functional, cell-based
Outline: (§2)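 A549 cells were treated for 48 h, washed with PBS, and permeabilised with 0.1% Tween 20 for 10 min. They were stained with 1 μM DAPI and viewed by fluorescence microscopy (ex 359/em 461 nm, DAPI filter) at 200X.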

A549 [4] = assay: Induction of apoptosis in human A549 cells assessed as late apoptotic cells at 10 uM after 48 hrs by Annexin-V/propidium iodide staining based flow cytometry (reference value: 0.71%); assay type: functional
A549 [5] = assay: Cytotoxicity against human A549 cells assessed as reduction in cell viability by measuring cell shrinkage at 1.25 to 10 uM after 48 hrs by phase contrast microscopy; assay type: functional, cell-based
Outline: (§3)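 A549 cells (1×10^5 cells/mL) were plated in 6-well plates and left to adhere overnight. They were then incubated 48 h with 1.25, 2.5, 5.0 or 10.0 μM and examined for morphological changes by phase contrast microscopy at 200X.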

A549 [6] = assay: Cell cycle arrest in human A549 cells assessed as accumulation at G2/M phase at 10 uM after 48 hrs by propidium iodide-staining based flow cytometry (reference value: 34.25 +/- 5.75%); assay type: functional
A549 [7] = assay: Induction of apoptosis in human A549 cells assessed as membrane blebbing at 10 uM after 48 hrs by AO/EB double staining based fluorescence microscopy; assay type: functional, cell-based
Outline: (§4)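 A549 cells (1×10^6 cell/ml) were treated with different concentrations for 48 h at 37 °C in 5% CO2. Acridine orange and ethidium bromide (10 μg/mL each) were added, and after 10 min cells were viewed by fluorescence microscopy (ex 488/em 550 nm) at 200x.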

A549 [8] = assay: Induction of apoptosis in human A549 cells assessed as viable cells at 2.5 uM after 48 hrs by Annexin-V/propidium iodide staining based flow cytometry (reference value: 93.39%); assay type: functional; conditions: A549, 48 h, read-out: Activity
A549 [9] = assay: Induction of apoptosis in human A549 cells assessed as viable cells at 1.25 uM after 48 hrs by Annexin-V/propidium iodide staining based flow cytometry (reference value: 93.39%); assay type: functional; conditions: A549, 48 h, read-out: Activity
A549 [10] = assay: Induction of mitochondrial membrane potential loss in human A549 cells assessed as depolarized cell population at 10 uM after 24 hrs by JC-1-dye based flow-cytometry (reference value: 8.31 +/- 3.72%)
A549 [11] = assay: Induction of apoptosis in human A549 cells assessed as necrotic cells at 5 uM after 48 hrs by Annexin-V/propidium iodide staining based flow cytometry (reference value: 0.63%); assay type: functional
A549 [12] = assay: Induction of apoptosis in human A549 cells after 48 hrs by Annexin-V/propidium iodide staining based flow cytometry; assay type: functional, cell-based
A549 [13] = assay: Induction of apoptosis in human A549 cells assessed as necrotic cells at 1.25 uM after 48 hrs by Annexin-V/propidium iodide staining based flow cytometry (reference value: 0.63%); assay type: functional
A549 [14] = assay: Induction of apoptosis in human A549 cells assessed as cell shrinkage at 10 uM after 48 hrs by AO/EB double staining based fluorescence microscopy; assay type: functional; outline: as §4
[15] = Inhibition of pig brain tubulin polymerization assessed as reduction in tubulin assembly by fluorescence-based assay; design: species or system Sus scrofa
Outline: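 Kit assay with porcine brain tubulin (2 mg/mL) in 80 mM PIPES pH 6.9, 2.0 mM MgCl2, 0.5 mM EGTA, 1.0 mM GTP and glycerol. Test compound was used at final 10, 5, 2.5 or 1.25 μM. Polymerization was followed for 1 h at 37 °C by fluorescence reporter incorporation (ex 360/em 440 nm). Runs were in duplicate, and IC50 is the concentration inhibiting 50% of assembly versus control.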

A549 [16] = assay: Induction of ROS generation in human A549 cells after 24 hrs by DCFDA dye-based fluorescent microscopy; assay type: functional, cell-based
Outline: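 A549 cells (1×10^6 cells/mL) were left to adhere overnight, then treated 24 h with 1.25, 2.5, 5.0 or 10.0 μM. Medium was replaced with medium containing 10 μM DCFDA for 30 min in the dark. Fluorescence was read on a plate reader (ex 488/em 525 nm) and cells were imaged by fluorescence microscopy. NAC and H2O2 (positive control) were included. Mean ± SEM, n=3.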

A549 [17] = assay: Induction of mitochondrial membrane potential loss in human A549 cells assessed as increase in depolarized cell population after 24 hrs by JC-1-dye based flow-cytometry
A549 [18] = assay: Cytotoxicity against human A549 cells assessed as reduction in cell viability by measuring cell detachment at 1.25 to 10 uM after 48 hrs by phase contrast microscopy; assay type: functional, cell-based; outline: as §3
HT-29 = assay: Cytotoxicity against human HT-29 cells assessed as cell growth inhibition after 48 hrs by MTT assay; assay type: functional, cell-based; conditions: HT-29, 48 h; outline: as §1
A549 [19] = assay: Induction of apoptosis in human A549 cells assessed as viable cells at 10 uM after 48 hrs by Annexin-V/propidium iodide staining based flow cytometry (reference value: 93.39%); assay type: functional; conditions: A549, 48 h, read-out: Activity
A549 [20] = assay: Induction of apoptosis in human A549 cells assessed as late apoptotic cells at 2.5 uM after 48 hrs by Annexin-V/propidium iodide staining based flow cytometry (reference value: 0.71%); assay type: functional
A549 [21] = assay: Induction of apoptosis in human A549 cells assessed as chromatin condensation at 10 uM after 48 hrs by AO/EB double staining based fluorescence microscopy; assay type: functional, cell-based; outline: as §4
MCF7 = assay: Cytotoxicity against human MCF7 cells assessed as cell growth inhibition after 48 hrs by MTT assay; assay type: functional, cell-based; conditions: MCF7, 48 h; outline: as §1
HCT-116 = assay: Cytotoxicity against human HCT116 cells assessed as cell growth inhibition after 48 hrs by MTT assay; assay type: functional, cell-based; conditions: HCT-116, 48 h; outline: as §1
A549 [22] = assay: Induction of apoptosis in human A549 cells assessed as necrotic cells at 2.5 uM after 48 hrs by Annexin-V/propidium iodide staining based flow cytometry (reference value: 0.63%); assay type: functional
A549 [23] = assay: Induction of apoptosis in human A549 cells assessed as viable cells at 5 uM after 48 hrs by Annexin-V/propidium iodide staining based flow cytometry (reference value: 93.39%); assay type: functional; conditions: A549, 48 h, read-out: Activity
A549 [24] = assay: Induction of apoptosis in human A549 cells assessed as early apoptotic cells at 1.25 uM after 48 hrs by Annexin-V/propidium iodide staining based flow cytometry (reference value: 5.27%); assay type: functional
A549 [25] = assay: Induction of apoptosis in human A549 cells assessed as early apoptotic cells at 10 uM after 48 hrs by Annexin-V/propidium iodide staining based flow cytometry (reference value: 5.27%); assay type: functional
A549 [26] = assay: Induction of apoptosis in human A549 cells assessed as early apoptotic cells at 5 uM after 48 hrs by Annexin-V/propidium iodide staining based flow cytometry (reference value: 5.27%); assay type: functional
A549 [27] = assay: Cell cycle arrest in human A549 cells assessed as accumulation at sub G1 phase after 48 hrs by propidium iodide-staining based flow cytometry; assay type: functional
A549 [28] = assay: Induction of apoptosis in human A549 cells assessed as nuclei condensation at 1.25 to 10 uM after 48 hrs by DAPI staining-based fluorescence microscopy; assay type: functional, cell-based; outline: as §2
A549 [29] = assay: Cytotoxicity against human A549 cells assessed as cell growth inhibition after 48 hrs by MTT assay; assay type: functional, cell-based; conditions: A549, 48 h; outline: as §1
PC-3 = assay: Cytotoxicity against human PC3 cells assessed as cell growth inhibition after 48 hrs by MTT assay; assay type: functional, cell-based; conditions: PC-3, 48 h; outline: as §1
A549 [30] = assay: Cell cycle arrest in human A549 cells assessed as accumulation at sub G1 phase at 10 uM after 48 hrs by propidium iodide-staining based flow cytometry (reference value: 4.52 +/- 2.47%); assay type: functional
A549 [31] = assay: Induction of apoptosis in human A549 cells assessed as apoptotic body formation at 10 uM after 48 hrs by AO/EB double staining based fluorescence microscopy; assay type: functional, cell-based; outline: as §4
A549 [32] = assay: Induction of apoptosis in human A549 cells assessed as late apoptotic cells at 5 uM after 48 hrs by Annexin-V/propidium iodide staining based flow cytometry (reference value: 0.71%); assay type: functional
A549 [33] = assay: Induction of apoptosis in human A549 cells assessed as late apoptotic cells at 1.25 uM after 48 hrs by Annexin-V/propidium iodide staining based flow cytometry (reference value: 0.71%); assay type: functional

Work on COc1cc2c3c(c4cc(OC)c(OC)cc4c2cc1OC)C(c1ccc2c(c1)OCO2)CC(=O)N3 (stereo not drawn) yielded an Activity (A549 [1]) of 17.3%, an Activity (A549 [2]) of 0.01% and an IC50 (DU-145) of 17.5 µM. For the same molecule, the Activity (A549 [3]) was “Active”, the Activity (A549 [4]) was 1.93% and the Activity (A549 [5]) was “Dose-dependent effect”. For the same molecule, the Activity (A549 [6]) was 61.2%, the Activity (A549 [7]) was “Active” and the viability at 2.5 µM (A549 [8]) was 81.8%. It also gave a viability at 1.25 µM (A549 [9]) of 89.1%, an Activity (A549 [10]) of 79.8% and an Activity (A549 [11]) of 0.01%. For the same molecule, the Activity (A549 [12]) was “Dose-dependent effect”, the Activity (A549 [13]) was 0.09% and the Activity (A549 [14]) was “Active”. The IC50 [15] was 5.15 µM, the Activity (A549 [16]) was “Dose-dependent effect” and the Activity (A549 [17]) was “Dose-dependent effect”. For the same molecule, the Activity (A549 [18]) was “Dose-dependent effect”, the IC50 (HT-29) was 7.84 µM and the viability at 10 µM (A549 [19]) was 47.5%. The Activity (A549 [20]) was 0.85%, the Activity (A549 [21]) was “Active” and the IC50 (MCF7) was 9.59 µM. It also gave an IC50 (HCT-116) of 7.61 µM, an Activity (A549 [22]) of 0.01% and a viability at 5 µM (A549 [23]) of 74.2%. The Activity (A549 [24]) was 9.5%, the Activity (A549 [25]) was 50.6% and the Activity (A549 [26]) was 24.86%. The Activity (A549 [27]) was “Dose-dependent effect”, the Activity (A549 [28]) was “Active” and the IC50 (A549 [29]) was 3.17 µM. For the same molecule, the IC50 (PC-3) was 12.1 µM, the Activity (A549 [30]) was 31.22% and the Activity (A549 [31]) was “Active”. It also gave an Activity (A549 [32]) of 0.92% and an Activity (A549 [33]) of 1.32%.

Source: ChEMBL document CHEMBL4219132, “Sulfamic acid promoted one-pot synthesis of phenanthrene fused-dihydrodibenzo-quinolinones: Anticancer activity, tubulin polymerization inhibition and apoptosis inducing studies” (Bioorg Med Chem, 2018)
